These results are taken from ChEMBL document CHEMBL1127483, “Synthesis and structure activity relationships of cis- and trans-2,3,4,4a,9,9a-hexahydro-1H-indeno[2,1-c]pyridines for 5-HT receptor subtypes” (J Med Chem, 1994).

Where only a bound is given, the exact number is not on record here.

Assay [1] has as its target T1, 5-hydroxytryptamine receptor 1A (Rattus norvegicus, UniProt P19327).
T1 sequence (P19327 whole entry): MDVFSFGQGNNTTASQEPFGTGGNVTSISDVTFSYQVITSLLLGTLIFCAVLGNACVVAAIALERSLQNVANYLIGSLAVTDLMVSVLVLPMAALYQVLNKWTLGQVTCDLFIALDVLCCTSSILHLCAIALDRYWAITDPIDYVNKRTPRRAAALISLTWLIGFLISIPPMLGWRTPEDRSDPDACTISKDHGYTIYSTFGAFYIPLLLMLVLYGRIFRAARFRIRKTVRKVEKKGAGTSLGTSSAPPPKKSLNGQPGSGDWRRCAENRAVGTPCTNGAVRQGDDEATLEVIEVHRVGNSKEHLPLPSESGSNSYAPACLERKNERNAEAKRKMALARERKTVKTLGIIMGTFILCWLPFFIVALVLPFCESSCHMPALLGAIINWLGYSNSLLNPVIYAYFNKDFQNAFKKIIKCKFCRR
As to the kind of experiment: Binding affinity for 5-hydroxytryptamine 1A receptor with [3H]5-HT. The gist of the method: (§1)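 [3H]5-HT binding to 5-HT1 sites. The 5-HT1A component was distinguished by masking 5-HT1A sites with 1 µM S-spiroxatrine. Values are geometric means.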

Assay [2] has as its target 5-hydroxytryptamine receptor 1B (Rattus norvegicus, UniProt P28564). Briefly: Inhibition of [3H]5-HT binding to 5-hydroxytryptamine 1B receptor. The gist of the method: as §1
For assay [3], the target named is Serotonin 2 (5-HT2) receptor (Rattus norvegicus, UniProt P30994+P08909+P14842). As to the kind of experiment: Displacement of [3H]ketanserin from 5-hydroxytryptamine 2 receptor. In kind it is protein assay.

Chain of 5-hydroxytryptamine receptor 1B (P28564 whole entry): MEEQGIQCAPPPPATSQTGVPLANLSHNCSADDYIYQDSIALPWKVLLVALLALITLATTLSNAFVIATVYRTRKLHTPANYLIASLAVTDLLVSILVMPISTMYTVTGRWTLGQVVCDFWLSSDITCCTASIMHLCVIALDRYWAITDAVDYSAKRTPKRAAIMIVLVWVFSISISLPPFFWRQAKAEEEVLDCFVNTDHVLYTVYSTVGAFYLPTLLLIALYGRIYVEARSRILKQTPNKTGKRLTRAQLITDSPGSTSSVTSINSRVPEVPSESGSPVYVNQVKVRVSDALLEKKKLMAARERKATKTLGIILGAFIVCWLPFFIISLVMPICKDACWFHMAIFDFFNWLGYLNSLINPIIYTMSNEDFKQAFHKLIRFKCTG

On to `CCCN1CC[C@H]2c3c(cccc3OC)C[C@@H]2C1`, for which the figures for the Ki in assay [1], in assay [2] and in assay [3] were 76.2 nM, 5010 nM and 688 nM, respectively.

As to `COc1cccc2c1[C@@H]1CCN(CCCN3C(=O)CC4(CCCC4)CC3=O)C[C@H]1C2`, the values for the Ki in assay [1], in assay [2] and in assay [3] were 51.2 nM, 7360 nM and 15.9 nM, respectively.

Take `COc1cccc2c1C1CCN(CCCCN3C(=O)C4C5C=CC(C6C=CC65)C4C3=O)CC1C2.Cl` (trans isomer): the Ki worked out at 3.6 nM in assay [1], 1310 nM in assay [2] and 2.58 nM in assay [3].

Regarding `CCCN1CC[C@H]2c3c(cccc3OC)C[C@H]2C1`, the Ki in assay [2] came out at 48500 nM; in assay [3], 965 nM.

Take `CCCN(CCC)C1CCc2cccc(O)c2C1` (stereo not given) [8-OH-DPAT]: the Ki in assay [3] was > 10000 nM.

With `COc1cccc2c1[C@@H]1CCN(CCCCN3C(=O)CC4(CCCC4)CC3=O)C[C@H]1C2`, the Ki in assay [1] came to 1.65 nM; in assay [2], 800 nM; in assay [3] it was 9.3 nM.

Consider `COc1cccc2c1[C@@H]1CCN(CCCN3C(=O)CC4(CCCC4)CC3=O)C[C@@H]1C2`, for which the Ki in assay [1] worked out at 692 nM; in assay [2] it was 96400 nM; in assay [3], 17.4 nM.

With `COc1cccc2c1C1CCN(CCCCN3C(=O)c4ccccc4S3(=O)=O)CC1C2` (stereo not given), the figures for the Ki in assay [1], in assay [2] and in assay [3] were 1.98 nM, 325 nM and 33.4 nM, respectively.

`COc1cccc2c1C1CCN(CCCN3C(=O)c4ccccc4S3(=O)=O)CC1C2` (stereo not given): the values for the Ki in assay [1], in assay [2] and in assay [3] were 0.891 nM, 845 nM and 3 nM, respectively.

As for `COc1cccc2c1C1CCN(CCNC(=O)c3ccc(F)cc3)CC1C2` (stereo not given), the figures for the Ki in assay [1], in assay [2] and in assay [3] were 0.588 nM, 888 nM and 28.9 nM, respectively.

As to `COc1cccc2c1[C@@H]1CCN(CCCCN3C(=O)CC4(CCCC4)CC3=O)C[C@@H]1C2`, the Ki in assay [1] was determined as 54.5 nM; in assay [2], 13600 nM; in assay [3], 35.9 nM.
